# Calls of active or inactive are those of the source. The rule behind the calls is not given here.
# Key:
# [1] = (§1) Inhibition of recombinant wild type full length His-tagged HCV genotype 1b NS3 (1027 to 1657 residues)/4A (1658 to 1711 residues) protease expressed in Escherichia coli rosetta (DE3) cells using Ac-DE-Dap(QXL520)-EE-Abu-Psi-[COO]AS-C(5-FAMsp)-NH2 as substrate preincubated up to 10 mins followed by substrate addition and measured for 10 mins by fluorescence-based microplate reader analysis; set-up: species or system Hepatitis C virus subtype 1b
# Summary of the method: (§2)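 IC50 came from the fluorescence-based enzymatic assay by fitting the inhibition curve to the three-parameter Hill equation.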
# [2] = test system: Hepatitis C virus serine protease, NS3/NS4A (Hepatitis C virus), D2K2A8+A3EZI9 [R155K]; test: as §1, with “recombinant” for “recombinant wild type”, “NS3/4A” for “NS3”, “1657” for “1657 residues)/4A (1658 to 1711”, “protease R155K (NS3) mutant” for “protease”; conditions: Hepatitis C virus subtype 1b
# Summary of the method: (§3)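 IC50 values come from a fluorescence-based enzymatic assay, with dose-response curves fitted to a three-parameter Hill equation. The mutants were genotype 1b NS3/4A.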
# [3] = test system: Hepatitis C virus subtype 2a; test: Inhibition of recombinant HCV genotype 2a NS3/4A protease using Ac-DE-Dap(QXL520)-EE-Abu-Psi-[COO]AS-C(5-FAMsp)-NH2 as substrate preincubated up to 10 mins followed by substrate addition and measured for 10 mins by fluorescence-based microplate reader analysis; summary of the method: as §2
# [4] = (§4) Inhibition of recombinant HCV genotype 3a NS3/4A protease using Ac-DE-Dap(QXL520)-EE-Abu-Psi-[COO]AS-C(5-FAMsp)-NH2 as substrate preincubated up to 10 mins followed by substrate addition and measured for 10 mins by fluorescence-based microplate reader analysis; set-up: species or system Hepatitis C virus subtype 3a; summary of the method: as §2
# [5] = test system: Hepatitis C virus subtype 1a; test: Inhibition of recombinant HCV genotype 1a NS3/4A protease using Ac-DE-Dap(QXL520)-EE-Abu-Psi-[COO]AS-C(5-FAMsp)-NH2 as substrate preincubated up to 10 mins followed by substrate addition and measured for 10 mins by fluorescence-based microplate reader analysis; summary of the method: as §2
# [6] = test system: Hepatitis C virus genotype 4; test: Inhibition of recombinant HCV genotype 4 NS3/4A protease using Ac-DE-Dap(QXL520)-EE-Abu-Psi-[COO]AS-C(5-FAMsp)-NH2 as substrate preincubated up to 10 mins followed by substrate addition and measured for 10 mins by fluorescence-based microplate reader analysis; summary of the method: as §2
# [7] = test system: Hepatitis C virus subtype 3a; test: as §4; summary of the method: as §2
# [8] = test system: Hepatitis C virus serine protease, NS3/NS4A (Hepatitis C virus), D2K2A8+A3EZI9 [V36M]; test: as §1, with “recombinant” for “recombinant wild type”, “NS3/4A” for “NS3”, “1657” for “1657 residues)/4A (1658 to 1711”, “protease V36M (NS3) mutant” for “protease”; conditions: Hepatitis C virus subtype 1b; summary of the method: as §3
# [9] = test system: Hepatitis C virus serine protease, NS3/NS4A (Hepatitis C virus), D2K2A8+A3EZI9 [A156S]; test: as §1, with “recombinant” for “recombinant wild type”, “NS3/4A” for “NS3”, “1657” for “1657 residues)/4A (1658 to 1711”, “protease A156S (NS3) mutant” for “protease”; conditions: Hepatitis C virus subtype 1b; summary of the method: as §3
# [10] = Binding affinity to recombinant full length His-tagged HCV genotype 1b NS3 (1027 to 1657 residues)/4A (1658 to 1711 residues) protease expressed in Escherichia coli rosetta (DE3) cells assessed as dissociation constant by SPR analysis; set-up: species or system Hepatitis C virus subtype 1b
smiles,measurement,setting,value
Cc1ccc(S(=O)(=O)Nc2ccccc2C(=O)Nc2nc(-c3cc(Cl)ccc3Cl)cs2)cc1,IC50,[1],< 2 µM
same,inhibition,[2],inactive
same,inhibition,[3],Active
same,IC50,[4],14 to 33 µM
same,inhibition,[5],Active
same,inhibition,[6],Active
Cc1cc(NC(=O)Cc2csc(NS(=O)(=O)c3ccccc3)n2)ccc1Br,inhibition,[7],inactive
Cc1ccc(S(=O)(=O)Nc2ccccc2C(=O)Nc2nc3c(cc4c5c(cccc53)CC4)s2)cc1,IC50,[1],2 to 5 µM
same,inhibition,[2],inactive
same,inhibition,[3],Active
same,IC50,[4],14 to 33 µM
same,inhibition,[5],Active
same,inhibition,[6],Active
Cc1ccc(S(=O)(=O)Nc2ccccc2C(=O)Nc2nc3c(C)cc(C)cc3s2)cc1,IC50,[1],2 to 5 µM
CSc1cccc(NC(=O)Cc2csc(NS(=O)(=O)c3ccccc3)n2)c1,IC50,[1],5 to 10 µM
Cc1ccc(S(=O)(=O)Nc2ccccc2C(=O)Nc2nc3c(Cl)ccc(Cl)c3s2)cc1,IC50,[1],1.6 µM
same,inhibition,[2],Active
same,inhibition,[3],Active
same,inhibition,[8],Active
same,inhibition,[9],Active
same,IC50,[4],14 to 33 µM
same,inhibition,[5],Active
same,inhibition,[6],Active
Cc1ccc(S(=O)(=O)Nc2ccccc2C(=O)Nc2nc3c(C)ccc(Cl)c3s2)cc1,IC50,[1],5 to 10 µM
same,inhibition,[2],inactive
same,inhibition,[3],Active
same,IC50,[4],14 to 33 µM
same,inhibition,[5],Active
same,inhibition,[6],Active
CSc1cccc2sc(NC(=O)c3ccccc3NS(=O)(=O)c3ccc(C)cc3)nc12,IC50,[1],10 to 100 µM
same,Kd,[10],> 200 µM
Cc1ccc(S(=O)(=O)Nc2ccccc2C(=O)Nc2nc3c(Br)cccc3s2)cc1,IC50,[1],10 to 100 µM
same,Kd,[10],> 200 µM
Cc1ccc(S(=O)(=O)Nc2ccccc2C(=O)Nc2nc3ccc4sc(C)nc4c3s2)cc1,IC50,[1],2 to 5 µM
Cc1ccc(S(=O)(=O)Nc2ccccc2C(=O)Nc2nc3ccc4ccccc4c3s2)cc1,IC50,[1],2 to 5 µM
Cc1c(Cl)cccc1NC(=O)Cc1csc(NS(=O)(=O)c2ccccc2)n1,IC50,[1],5 to 10 µM
Cc1ccc(S(=O)(=O)Nc2ccccc2C(=O)Nc2nc3c(ccc4ccccc43)s2)cc1,IC50,[1],5 to 10 µM

# Reference: ChEMBL document CHEMBL4385618, “Exploring small molecules with pan-genotypic inhibitory activities against hepatitis C virus NS3/4A serine protease” (Bioorg Med Chem Lett, 2019)
